Results reported in ChEMBL document CHEMBL1154778, “Synthesis and biological evaluation of C-5 methyl substituted 4-arylthio and 4-aryloxy-3-Iodopyridin-2(1H)-one type anti-HIV agents” (J Med Chem, 2009).

system: Human immunodeficiency virus 1; test: Antiviral activity against HIV-1 LAI harboring wild type reverse transcriptase infected in human MT4 cells after 5 days by MTT assay; assay type: functional, organism-based; details: Human immunodeficiency virus 1, LAI, MT4, 120 h
Method in brief: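 MT4 cells were kept in RPMI 1640 with 10% fetal calf serum and antibiotics at 37 °C, 5% CO2. A range of compound concentrations was incubated with HIV-1 LAI at 200 CCID50/well and 30000 MT4 cells/well for 5 days at 37 °C. Cell viability was read by MTT, and IC50 was the concentration giving 50% infection versus the drug-free control.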

Row | Structure (SMILES) | IC50
1 | Cc1cc(C)cc(Oc2c(Cn3ccnc3)c(C)[nH]c(=O)c2I)c1 | 1.99 nM
2 | Cc1cc(C)cc(Oc2c(Cn3cnnn3)c(C)[nH]c(=O)c2I)c1 | 0.79 nM
3 | Cc1cc(C)cc(Oc2c(CSCc3ccco3)c(C)[nH]c(=O)c2I)c1 | 1.25 nM

system: not listed separately; test: Selectivity index, ratio of CC50 for human MT4 cells to IC50 for HIV-1 LAI harboring wild type reverse transcriptase infected in human MT4 cells; assay type: functional; details: not given
Method in brief: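 Cytotoxicity was measured in mock-infected MT4 cultures (30000 cells/well) given the same compound concentration range, run in parallel with the infected cultures for 5 days at 37 °C, 5% CO2, with MTT viability. CC50 was the concentration reducing viability by 50% versus the drug-free control. SI was CC50 divided by IC50 against HIV-1 LAI.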

Row | Structure (SMILES) | Ratio CC50/IC50
4 | Cc1cc(C)cc(Oc2c(Cn3ccnc3)c(C)[nH]c(=O)c2I)c1 | >50118
5 | Cc1cc(C)cc(Oc2c(Cn3cnnn3)c(C)[nH]c(=O)c2I)c1 | >100000
6 | Cc1cc(C)cc(Oc2c(CSCc3ccco3)c(C)[nH]c(=O)c2I)c1 | >79433

system: Human immunodeficiency virus 1; test: Antiviral activity against HIV1 HXB2 harboring K103N mutant reverse transcriptase infected in human MT4 cells after 5 days by MTT assay; assay type: functional, organism-based; details: Human immunodeficiency virus 1, HXB2, MT4, 120 h
Method in brief: (§1)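 Mutant viruses were made by recombining the mutant PR-RT sequence into a PR-RT-deleted HIV-1 HXB2 proviral clone. MT4 cells were grown in RPMI 1640 with 10% FCS and antibiotics. Virus at 200 CCID50/well and 30000 cells/well were incubated with varied compound concentrations for 5 days at 37 °C, 5% CO2. MTT viability gave IC50, the concentration giving 50% infection versus the drug-free control.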

Row | Structure (SMILES) | IC50
7 | Cc1cc(C)cc(Oc2c(Cn3ccnc3)c(C)[nH]c(=O)c2I)c1 | 2.51 nM
8 | Cc1cc(C)cc(Oc2c(Cn3cnnn3)c(C)[nH]c(=O)c2I)c1 | 1.4 nM
9 | Cc1cc(C)cc(Oc2c(CSCc3ccco3)c(C)[nH]c(=O)c2I)c1 | 1 nM

system: Human immunodeficiency virus 1; test: Antiviral activity against HIV1 HXB2 harboring Y181C mutant reverse transcriptase infected in human MT4 cells after 5 days by MTT assay; assay type: functional, organism-based; details: Human immunodeficiency virus 1, HXB2, MT4, 120 h; method in brief: as §1

Row | Structure (SMILES) | IC50
10 | Cc1ccnc2c1NC(=O)c1cccnc1N2C1CC1 [NEVIRAPINE] | 10000 nM
11 | Cc1cc(C)cc(Oc2c(Cn3ccnc3)c(C)[nH]c(=O)c2I)c1 | 10 nM
12 | Cc1cc(C)cc(Oc2c(Cn3cnnn3)c(C)[nH]c(=O)c2I)c1 | 5.9 nM
13 | Cc1cc(C)cc(Oc2c(CSCc3ccco3)c(C)[nH]c(=O)c2I)c1 | 5 nM

system: Human immunodeficiency virus 1; test: Antiviral activity against HIV1 HXB2 harboring Y188L mutant reverse transcriptase infected in human MT4 cells after 5 days by MTT assay; assay type: functional, organism-based; details: Human immunodeficiency virus 1, HXB2, MT4, 120 h; method in brief: as §1

Row | Structure (SMILES) | IC50
14 | Cc1ccnc2c1NC(=O)c1cccnc1N2C1CC1 [NEVIRAPINE] | 100000 nM
15 | Cc1cc(C)cc(Oc2c(Cn3ccnc3)c(C)[nH]c(=O)c2I)c1 | 31.6 nM
16 | Cc1cc(C)cc(Oc2c(Cn3cnnn3)c(C)[nH]c(=O)c2I)c1 | 10.3 nM
17 | Cc1cc(C)cc(Oc2c(CSCc3ccco3)c(C)[nH]c(=O)c2I)c1 | 31.6 nM

system: Human immunodeficiency virus 1; test: Antiviral activity against HIV1 HXB2 harboring 100I mutant reverse transcriptase infected in human MT4 cells after 5 days by MTT assay; assay type: functional, organism-based; details: Human immunodeficiency virus 1, HXB2, MT4, 120 h; method in brief: as §1

Row | Structure (SMILES) | IC50
18 | Cc1cc(C)cc(Oc2c(Cn3ccnc3)c(C)[nH]c(=O)c2I)c1 | 6.31 nM
19 | Cc1cc(C)cc(Oc2c(Cn3cnnn3)c(C)[nH]c(=O)c2I)c1 | 4 nM
20 | Cc1cc(C)cc(Oc2c(CSCc3ccco3)c(C)[nH]c(=O)c2I)c1 | 6.31 nM

system: Human immunodeficiency virus 1; test: Antiviral activity against HIV1 HXB2 harboring 101E mutant reverse transcriptase infected in human MT4 cells after 5 days by MTT assay; assay type: functional, organism-based; details: Human immunodeficiency virus 1, HXB2, MT4, 120 h; method in brief: as §1

Row | Structure (SMILES) | IC50
21 | Cc1cc(C)cc(Oc2c(Cn3ccnc3)c(C)[nH]c(=O)c2I)c1 | 9.2 nM
22 | Cc1cc(C)cc(Oc2c(Cn3cnnn3)c(C)[nH]c(=O)c2I)c1 | 4 nM
23 | Cc1cc(C)cc(Oc2c(CSCc3ccco3)c(C)[nH]c(=O)c2I)c1 | 6.31 nM
24 | O=C1Nc2ccc(Cl)cc2[C@@](C#CC2CC2)(C(F)(F)F)O1 [EFAVIRENZ] | 6.3 nM

system: Human immunodeficiency virus 1; test: Antiviral activity against HIV1 HXB2 harboring 106A mutant reverse transcriptase infected in human MT4 cells after 5 days by MTT assay; assay type: functional, organism-based; details: Human immunodeficiency virus 1, HXB2, MT4, 120 h; method in brief: as §1

Row | Structure (SMILES) | IC50
25 | Cc1cc(C)cc(Oc2c(Cn3ccnc3)c(C)[nH]c(=O)c2I)c1 | 3.7 nM
26 | Cc1cc(C)cc(Oc2c(Cn3cnnn3)c(C)[nH]c(=O)c2I)c1 | 2 nM
27 | Cc1cc(C)cc(Oc2c(CSCc3ccco3)c(C)[nH]c(=O)c2I)c1 | 1.58 nM

system: Human immunodeficiency virus 1; test: Antiviral activity against HIV1 HXB2 harboring 138K mutant reverse transcriptase infected in human MT4 cells after 5 days by MTT assay; assay type: functional, organism-based; details: Human immunodeficiency virus 1, HXB2, MT4, 120 h; method in brief: as §1

Row | Structure (SMILES) | IC50
28 | Cc1ccnc2c1NC(=O)c1cccnc1N2C1CC1 [NEVIRAPINE] | 51 nM
29 | Cc1cc(C)cc(Oc2c(Cn3ccnc3)c(C)[nH]c(=O)c2I)c1 | 11.2 nM
30 | Cc1cc(C)cc(Oc2c(Cn3cnnn3)c(C)[nH]c(=O)c2I)c1 | 3.9 nM
31 | Cc1cc(C)cc(Oc2c(CSCc3ccco3)c(C)[nH]c(=O)c2I)c1 | 1.25 nM

system: Human immunodeficiency virus 1; test: Antiviral activity against HIV1 HXB2 harboring 179E mutant reverse transcriptase infected in human MT4 cells after 5 days by MTT assay; assay type: functional, organism-based; details: Human immunodeficiency virus 1, HXB2, MT4, 120 h; method in brief: as §1

Row | Structure (SMILES) | IC50
32 | Cc1ccnc2c1NC(=O)c1cccnc1N2C1CC1 [NEVIRAPINE] | 195 nM
33 | Cc1cc(C)cc(Oc2c(Cn3ccnc3)c(C)[nH]c(=O)c2I)c1 | 5.1 nM
34 | Cc1cc(C)cc(Oc2c(Cn3cnnn3)c(C)[nH]c(=O)c2I)c1 | 1.4 nM
35 | Cc1cc(C)cc(Oc2c(CSCc3ccco3)c(C)[nH]c(=O)c2I)c1 | 1 nM
36 | O=C1Nc2ccc(Cl)cc2[C@@](C#CC2CC2)(C(F)(F)F)O1 [EFAVIRENZ] | 5.01 nM

system: Human immunodeficiency virus 1; test: Antiviral activity against HIV1 HXB2 harboring 190A mutant reverse transcriptase infected in human MT4 cells after 5 days by MTT assay; assay type: functional, organism-based; details: Human immunodeficiency virus 1, HXB2, MT4, 120 h; method in brief: as §1

Row | Structure (SMILES) | IC50
37 | Cc1cc(C)cc(Oc2c(Cn3ccnc3)c(C)[nH]c(=O)c2I)c1 | 8 nM
38 | Cc1cc(C)cc(Oc2c(Cn3cnnn3)c(C)[nH]c(=O)c2I)c1 | 3.7 nM
39 | Cc1cc(C)cc(Oc2c(CSCc3ccco3)c(C)[nH]c(=O)c2I)c1 | 3.16 nM
40 | O=C1Nc2ccc(Cl)cc2[C@@](C#CC2CC2)(C(F)(F)F)O1 [EFAVIRENZ] | 10 nM

system: Human immunodeficiency virus 1; test: Antiviral activity against HIV1 HXB2 harboring 190S mutant reverse transcriptase infected in human MT4 cells after 5 days by MTT assay; assay type: functional, organism-based; details: Human immunodeficiency virus 1, HXB2, MT4, 120 h; method in brief: as §1

Row | Structure (SMILES) | IC50
41 | Cc1ccnc2c1NC(=O)c1cccnc1N2C1CC1 [NEVIRAPINE] | 44 nM
42 | Cc1cc(C)cc(Oc2c(Cn3ccnc3)c(C)[nH]c(=O)c2I)c1 | 2.2 nM
43 | Cc1cc(C)cc(Oc2c(Cn3cnnn3)c(C)[nH]c(=O)c2I)c1 | 0.4 nM
44 | Cc1cc(C)cc(Oc2c(CSCc3ccco3)c(C)[nH]c(=O)c2I)c1 | 1.25 nM
45 | O=C1Nc2ccc(Cl)cc2[C@@](C#CC2CC2)(C(F)(F)F)O1 [EFAVIRENZ] | 251 nM

system: Human immunodeficiency virus 1; test: Antiviral activity against HIV1 HXB2 harboring 227C mutant reverse transcriptase infected in human MT4 cells after 5 days by MTT assay; assay type: functional, organism-based; details: Human immunodeficiency virus 1, HXB2, MT4, 120 h; method in brief: as §1

Row | Structure (SMILES) | IC50
46 | Cc1ccnc2c1NC(=O)c1cccnc1N2C1CC1 [NEVIRAPINE] | 135 nM
47 | Cc1cc(C)cc(Oc2c(Cn3cnnn3)c(C)[nH]c(=O)c2I)c1 | 2.6 nM
48 | Cc1cc(C)cc(Oc2c(CSCc3ccco3)c(C)[nH]c(=O)c2I)c1 | 39.8 nM

system: Human immunodeficiency virus 1; test: Antiviral activity against HIV1 HXB2 harboring 100I and K103N mutant reverse transcriptase infected in human MT4 cells after 5 days by MTT assay; assay type: functional, organism-based; details: Human immunodeficiency virus 1, HXB2, MT4, 120 h; method in brief: as §1

Row | Structure (SMILES) | IC50
49 | Cc1cc(C)cc(Oc2c(Cn3ccnc3)c(C)[nH]c(=O)c2I)c1 | 23.7 nM
50 | Cc1cc(C)cc(Oc2c(Cn3cnnn3)c(C)[nH]c(=O)c2I)c1 | 4.7 nM
51 | Cc1cc(C)cc(Oc2c(CSCc3ccco3)c(C)[nH]c(=O)c2I)c1 | 31.6 nM

system: Human immunodeficiency virus 1; test: Antiviral activity against HIV1 HXB2 harboring 101E and K103N mutant reverse transcriptase infected in human MT4 cells after 5 days by MTT assay; assay type: functional, organism-based; details: Human immunodeficiency virus 1, HXB2, MT4, 120 h; method in brief: as §1

Row | Structure (SMILES) | IC50
52 | Cc1cc(C)cc(Oc2c(Cn3ccnc3)c(C)[nH]c(=O)c2I)c1 | 28.6 nM
53 | Cc1cc(C)cc(Oc2c(Cn3cnnn3)c(C)[nH]c(=O)c2I)c1 | 4.6 nM
54 | Cc1cc(C)cc(Oc2c(CSCc3ccco3)c(C)[nH]c(=O)c2I)c1 | 3.98 nM

system: Human immunodeficiency virus 1; test: Antiviral activity against HIV1 HXB2 harboring K103N and Y181C mutant reverse transcriptase infected in human MT4 cells after 5 days by MTT assay; assay type: functional, organism-based; details: Human immunodeficiency virus 1, HXB2, MT4, 120 h; method in brief: as §1

Row | Structure (SMILES) | IC50
55 | Cc1ccnc2c1NC(=O)c1cccnc1N2C1CC1 [NEVIRAPINE] | 100000 nM
56 | Cc1cc(C)cc(Oc2c(Cn3ccnc3)c(C)[nH]c(=O)c2I)c1 | 71.2 nM
57 | Cc1cc(C)cc(Oc2c(Cn3cnnn3)c(C)[nH]c(=O)c2I)c1 | 17.4 nM
58 | Cc1cc(C)cc(Oc2c(CSCc3ccco3)c(C)[nH]c(=O)c2I)c1 | 5.01 nM

system: Human immunodeficiency virus 1; test: Antiviral activity against HIV1 HXB2 harboring 227L and 106A mutant reverse transcriptase infected in human MT4 cells after 5 days by MTT assay; assay type: functional, organism-based; details: Human immunodeficiency virus 1, HXB2, MT4, 120 h; method in brief: as §1

Row | Structure (SMILES) | IC50
59 | Cc1ccnc2c1NC(=O)c1cccnc1N2C1CC1 [NEVIRAPINE] | 163 nM
60 | Cc1cc(C)cc(Oc2c(Cn3cnnn3)c(C)[nH]c(=O)c2I)c1 | 3.8 nM
61 | Cc1cc(C)cc(Oc2c(CSCc3ccco3)c(C)[nH]c(=O)c2I)c1 | 125 nM
62 | O=C1Nc2ccc(Cl)cc2[C@@](C#CC2CC2)(C(F)(F)F)O1 [EFAVIRENZ] | 25.1 nM
